The record followed here is ChEMBL document CHEMBL1153570, “Synthesis and antitubercular screening of imidazole derivatives” (2009).

Holding throughout (format): functional
The subject of assay [1] is Mycobacterium tuberculosis. Briefly: Antimycobacterial activity against Mycobacterium tuberculosis H37Rv by agar microdilution assay. In short, it runs like this:
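H37Rv from L–J medium suspended in 0.85% saline with 0.05% Tween-80. Twofold compound dilutions in OADC-supplemented 7H10 agar slants, preincubated 24 h at 37 °C, then streaked with 5 × 10⁴ bacilli per tube. Incubated at 37 °C and growth read after 30 days against drug-free controls. MIC taken as the concentration giving complete inhibition of colonies.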

Assay [2] has as its system Mycobacterium tuberculosis. Briefly: Antimycobacterial activity against Mycobacterium tuberculosis H37Ra after 5 days by microplate alamar blue assay. Particulars: 120 h. Summed up:
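Log-phase M. tuberculosis H37Ra diluted to final OD550 0.05 in Sauton's medium. Compounds in DMSO, twofold dilutions from […]. Incubated at 37 °C/5% CO2 for 5 days, alamar blue added on day 5, incubated overnight. Fluorescence read-out.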
On the technique in general: Resazurin is reduced to fluorescent resorufin, in cell work by metabolically active cells.

Assay [3] deals with Mycobacterium tuberculosis. As to the kind of experiment: Antitubercular activity against Mycobacterium tuberculosis H37Rv after 5 to 8 days by BACTEC radiometric assay. In short, it runs like this: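 H37Rv from L–J slants homogenized with glass beads and adjusted to McFarland 1. Primary inoculum grown in BACTEC 12B vial to GI 500–700, then 0.1 ml added to 4 ml 12B broth containing compound. A 1:100-inoculum control vial was included. Incubated at 37 °C with daily GI readings; read one more day after the 1:100 control reached GI 30.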

Values after ≈ are worked out from the molar mass of the structure shown.

On to `c1ccc(Cn2cnc3ccccc32)cc1`, for which the MIC in assay [1] and in assay [2] was greater than 12.5 µg/mL throughout.
In the case of `Clc1ccc(Cn2ccnc2)cc1Cl`, the MIC in assay [2] is greater than 12.5 µg/mL.
For the compound `CCCCCCNC(=O)Cn1ccnc1`, the MIC in assay [1] was greater than 12.5 µg/mL; in assay [2], 25 µg/mL (≈ 119 µM).
With `CCOC(=O)CCn1ccnc1`, in assay [1], the MIC is greater than 12.5 µg/mL.
For the compound `c1cn(CCCCCn2ccnc2)cn1`, the MIC in assay [1] and in assay [2] was greater than 12.5 µg/mL throughout.
Turning to `CCOC(=O)Cn1ccnc1`, the values for the MIC in assay [1] and in assay [2] were greater than 6.25 µg/mL and greater than 12.5 µg/mL, respectively.
As to `C=CCc1cnc(CCC)n1CCCn1ccnc1CCC`, the MIC in assay [1] was 25 µg/mL (≈ 83.2 µM); in assay [2], greater than 12.5 µg/mL.
Take `c1cn(CCCn2ccnc2)cn1`: the MIC in assay [1] and in assay [2] was greater than 12.5 µg/mL in each case.
As for `CCCc1nccn1C(CC(=O)OCC)C1O[C@H]2OC(C)(C)O[C@H]2[C@@H]1OC` (stereo not given in full), the MIC in assay [1] and in assay [2] was 25 µg/mL (≈ 65.4 µM) each time.
`CCCCCCCNC(=O)Cn1ccnc1`: the MIC in assay [1] and in assay [2] was greater than 12.5 µg/mL each time.
In the case of `CCCCNC(=O)Cn1ccnc1`, the MIC in assay [1] and in assay [2] was greater than 12.5 µg/mL in each case.
Consider `OCCn1ccnc1`, for which the MIC in assay [1] and in assay [2] was greater than 12.5 µg/mL throughout.
Regarding `CCOC(=O)CC(C1O[C@H]2OC(C)(C)O[C@H]2[C@@H]1OC)n1ccnc1` (stereo not given in full), the MIC in assay [1] and in assay [2] was 25 µg/mL (≈ 73.4 µM) each time.
In the case of `c1ccc(CNCCn2ccnc2)cc1`, the MIC in assay [1] and in assay [2] was 12.5 µg/mL (≈ 62.1 µM) each time.
In the case of `CCOC(=O)CC(C1O[C@H]2OC(C)(C)O[C@H]2[C@@H]1OCc1ccccc1)n1ccnc1` (stereo not given in full), the MIC in assay [1] and in assay [2] was 50 µg/mL (≈ 120 µM) throughout.
In the case of `CCCc1nccn1CCCn1ccnc1CCC`, the MIC in assay [2] was greater than 12.5 µg/mL; in assay [3], 6.25 µg/mL (≈ 24 µM).
For `O=C(Cn1ccnc1)NCc1ccccc1`, the MIC in assay [1] and in assay [2] was greater than 12.5 µg/mL in each case.
For `CCCc1nccn1C(CC(=O)OCC)C1O[C@H]2OC(C)(C)O[C@H]2[C@@H]1OCc1ccccc1` (stereo not given in full), the MIC in assay [1] and in assay [2] was 50 µg/mL (≈ 109 µM) throughout.
Consider `Clc1ccc(Cn2cnc3ccccc32)cc1Cl`, for which the MIC in assay [1] and in assay [2] was greater than 12.5 µg/mL throughout.
As to `CC[C@@H](CO)NCCN[C@@H](CC)CO` [ETHAMBUTOL], the MIC in assay [1] and in assay [2] was 1.5 µg/mL (≈ 7.34 µM) in each case.
Regarding `NNC(=O)c1ccncc1` [ISONIAZID], the MIC in assay [1] and in assay [2] was 0.65 µg/mL (≈ 4.74 µM) each time.

For orientation: MIC means the smallest concentration in the dilution series that meets the test's criterion for growth inhibition. Low values mean greater potency, high ones weaker potency.
